Assay results published in ChEMBL document CHEMBL1275436, “Trypanocidal and leishmanicidal activities of sesquiterpene lactones from Ambrosia tenuifolia Sprengel (Asteraceae)” (Antimicrob Agents Chemother, 2008).
In brackets after ≈: the same amount, converted by molar mass. Activity calls are given as the source filed them. The rule behind the calls is not given here.

Legend:
Leishmania mexicana = assay: Antileishmanial activity against Leishmania mexicana MNYC/BZ/62/M promastigotes after 120 hrs by [3H]thymidine uptake assay; format: functional, organism-based
How it was run: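 Promastigotes were seeded at 1.5 x 10^6/ml in triplicate and exposed to 0.01 to 100 µg/ml compound for 72 or 120 h. [3H]thymidine was added for the last 16 h. Percent inhibition = 100 − (cpm treated/cpm untreated × 100). Amphotericin B (0.27–1.6 µM) was the positive control.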

[1] = Cytotoxicity against BALB/c mouse T cell after 24 hrs by trypan blue exclusion method; format: cell-based; conditions: T cells
How it was run: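 BALB/c mouse T lymphocytes at 2 x 10^6/ml were exposed to 0.1, 1, 10 and 50 µg/ml compound for 24 h. Viability was scored by trypan blue exclusion. Results are means ± SEM of three experiments done in duplicate.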

[2] = Selectivity index, ratio of CC50 for mouse T cells to IC50 for Trypanosoma cruzi trypomastigotes; format: functional, T-cell
How it was run: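 SI = 50% cytotoxic concentration on murine T lymphocytes (24 h, trypan blue exclusion) divided by IC50 against bloodstream trypomastigotes (24 h, Neubauer count of live parasites).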

Trypanosoma cruzi [3] = assay: Antitrypanosomal activity against Trypanosoma cruzi trypomastigotes after 24 hrs by counting remaining live parasites in a Neubauer chamber
Trypanosoma cruzi [4] = assay: Antitrypanosomal activity against Trypanosoma cruzi epimastigotes after 72 hrs by [3H]thymidine uptake assay; format: functional, organism-based
How it was run: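 Epimastigotes were seeded at 1.5 x 10^6/ml in triplicate with compound up to 100 µg/ml for 72 or 120 h, with [3H]thymidine pulsed for the final 16 h. Inhibition % = 100 − (cpm treated/cpm untreated × 100). Benznidazole (5 to 20 µM) was the positive control. Results are means ± SEM.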

Trypanosoma cruzi [5] = assay: Antitrypanosomal activity against Trypanosoma cruzi trypomastigotes infected in C3H/HeN mouse assessed survival rate at 1 mg/kg/day, ip treated from day 5 to 10 postinfection measured on 100th day postinfection; format: functional; conditions: route intraperitoneal
How it was run: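 Male inbred C3H/HeN mice, 6 to 8 weeks old, 27.2 ± 0.9 g, in groups of five, infected ip with 5 x 10^3 bloodstream trypomastigotes. Circulating parasites confirmed on day 5 by microhematocrit. Dosed ip daily, 1 mg/kg/day, on days 5 to 10 postinfection, in 0.1 M PBS pH 7.2; vehicle alone as negative control. Deaths recorded daily; three independent experiments.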

Trypanosoma cruzi [6] = assay: Antitrypanosomal activity against Trypanosoma cruzi trypomastigotes infected in C3H/HeN mouse assessed as reduction in parasitemia at 1 mg/kg/day, ip treated from day 5 to 10 postinfection measured during acute phase of infection relative to control; format: functional; conditions: route intraperitoneal
How it was run: (§1)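 Male C3H/HeN mice (6–8 weeks, groups of five) were infected ip with 5 x 10^3 bloodstream trypomastigotes, with parasitemia confirmed on day 5 by microhematocrit. Dosing was 1 mg/kg/day ip in 0.1 M PBS pH 7.2 on days 5–10; vehicle served as negative control. Tail blood (5 µl, lysed 1:5 in NH4Cl/Tris) was counted by Neubauer chamber every 2 days. Deaths were recorded daily. Three independent experiments were run.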

Trypanosoma cruzi [7] = assay: Antitrypanosomal activity against Trypanosoma cruzi trypomastigotes infected in C3H/HeN mouse assessed as decrease in parasitemia at 1 mg/kg/day, ip treated from day 5 to 10 postinfection measured on day 16; format: functional, organism-based; how it was run: as §1

| Compound | IC50 (Leishmania mexicana) | CC50 at 24 h [1] | Selectivity Index [2] | IC50 (Trypanosoma cruzi [3]) | IC50 (Trypanosoma cruzi [4]) | Activity (Trypanosoma cruzi [5]) | fold change (FC) (Trypanosoma cruzi [6]) | inhibition (Trypanosoma cruzi [7]) |
| --- | --- | --- | --- | --- | --- | --- | --- | --- |
| C=C1C(=O)O[C@@H]2C[C@H](C)[C@]3(O)CCC(=O)[C@@]3(C)C[C@H]12 [PERUVIN] | 0.39 µg/mL (≈ 1.48 µM) | 35 µg/mL (≈ 132 µM) | 0.7 | 52.8 µg/mL (≈ 200 µM) | 1.65 µg/mL (≈ 6.24 µM) | – | – | – |
| C=C1C(=O)O[C@@H]2[C@H]1CC[C@H](C)[C@]1(CCC(=O)O1)[C@@]2(C)O [PSILOSTACHYIN A] | 0.12 µg/mL (≈ 0.428 µM) | 25.7 µg/mL (≈ 91.7 µM) | 33.8 | 0.76 µg/mL (≈ 2.71 µM) | 1.22 µg/mL (≈ 4.35 µM) | 100% | 1.5 | Active |
